In brackets after ≈: the same amount, converted by molar mass.
Key:
Type in all cases: functional
[1] = system: Pseudomonas aeruginosa; assay: Antimicrobial activity against metallo-beta-lactamase-negative Pseudomonas aeruginosa isolate PA483
[2] = system: Pseudomonas aeruginosa; assay: Antimicrobial activity against Pseudomonas aeruginosa PA552 expressing IMP-1 beta-lactamase
Outline: (§1)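 Well-characterized MBL-producing control strains from earlier studies: nine P. aeruginosa and one A. baumannii. MIC was read in μg/ml and used to set screening breakpoints for MBL producers.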

[3] = system: Pseudomonas aeruginosa; assay: Antimicrobial activity against metallo-beta-lactamase-negative Pseudomonas aeruginosa isolate PA346
Outline: (§2)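 MBL-negative clinical P. aeruginosa isolates with reduced imipenem susceptibility, collected at the study hospital, some from cystic fibrosis patients. Species identity was confirmed by automated Gram-negative identification card. MIC was read in μg/ml.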

[4] = system: Pseudomonas aeruginosa; assay: Antimicrobial activity against metallo-beta-lactamase-negative Pseudomonas aeruginosa isolate PA507; outline: as §2
[5] = system: Pseudomonas aeruginosa; assay: Antimicrobial activity against metallo-beta-lactamase-negative Pseudomonas aeruginosa isolate PA395; outline: as §2
[6] = system: Pseudomonas aeruginosa; assay: Antimicrobial activity against Pseudomonas aeruginosa PA386 expressing IMP-13 beta-lactamase; outline: as §1
[7] = system: Pseudomonas aeruginosa; assay: Antimicrobial activity against Pseudomonas aeruginosa isolate PA462 expressing VIM-2 beta-lactamase
[8] = system: Pseudomonas aeruginosa; assay: Antimicrobial activity against metallo-beta-lactamase-negative Pseudomonas aeruginosa isolate PA377; outline: as §2
[9] = system: Pseudomonas aeruginosa; assay: Antimicrobial activity against metallo-beta-lactamase-negative Pseudomonas aeruginosa isolate PA460
[10] = system: Pseudomonas aeruginosa; assay: Antimicrobial activity against metallo-beta-lactamase-negative Pseudomonas aeruginosa isolate PA758 isolated from patient with cystic fibrosis; outline: as §2
[11] = system: Pseudomonas aeruginosa; assay: Antimicrobial activity against metallo-beta-lactamase-negative Pseudomonas aeruginosa isolate PA382; outline: as §2
[12] = system: Pseudomonas aeruginosa; assay: Antimicrobial activity against metallo-beta-lactamase-negative Pseudomonas aeruginosa isolate PA339; outline: as §2
[13] = system: Pseudomonas aeruginosa; assay: Antimicrobial activity against metallo-beta-lactamase-negative Pseudomonas aeruginosa isolate PA364; outline: as §2
[14] = system: Pseudomonas aeruginosa; assay: Antimicrobial activity against metallo-beta-lactamase-negative Pseudomonas aeruginosa isolate PA734 isolated from patient with cystic fibrosis; outline: as §2
[15] = system: Pseudomonas aeruginosa; assay: Antimicrobial activity against metallo-beta-lactamase-negative Pseudomonas aeruginosa isolate PA355; outline: as §2
[16] = system: Pseudomonas aeruginosa; assay: Antimicrobial activity against Pseudomonas aeruginosa isolate PA469 expressing VIM-2 beta-lactamase
[17] = system: Pseudomonas aeruginosa; assay: Antimicrobial activity against Pseudomonas aeruginosa PA431 expressing IMP-1 beta-lactamase; outline: as §1
[18] = system: Pseudomonas aeruginosa; assay: Antimicrobial activity against metallo-beta-lactamase-negative Pseudomonas aeruginosa isolate PA376
[19] = system: Pseudomonas aeruginosa; assay: Antimicrobial activity against metallo-beta-lactamase-negative Pseudomonas aeruginosa isolate PA368; outline: as §2
[20] = system: Pseudomonas aeruginosa; assay: Antimicrobial activity against metallo-beta-lactamase-negative Pseudomonas aeruginosa isolate PA356; outline: as §2
[21] = system: Pseudomonas aeruginosa; assay: Antimicrobial activity against metallo-beta-lactamase-negative Pseudomonas aeruginosa isolate PA479
[22] = system: Pseudomonas aeruginosa; assay: Antimicrobial activity against metallo-beta-lactamase-negative Pseudomonas aeruginosa isolate PA380; outline: as §2
[23] = system: Pseudomonas aeruginosa; assay: Antimicrobial activity against Pseudomonas aeruginosa PA553 expressing SPM-1 beta-lactamase; outline: as §1
[24] = system: Pseudomonas aeruginosa; assay: Antimicrobial activity against Pseudomonas aeruginosa isolate PA465 expressing VIM-2 beta-lactamase
[25] = system: Pseudomonas aeruginosa; assay: Antimicrobial activity against metallo-beta-lactamase-negative Pseudomonas aeruginosa isolate PA340; outline: as §2
[26] = system: Pseudomonas aeruginosa; assay: Antimicrobial activity against Pseudomonas aeruginosa isolate PA475 expressing VIM-2 beta-lactamase
[27] = system: Pseudomonas aeruginosa; assay: Antimicrobial activity against metallo-beta-lactamase-negative Pseudomonas aeruginosa isolate PA342; outline: as §2
[28] = system: Pseudomonas aeruginosa; assay: Antimicrobial activity against Pseudomonas aeruginosa isolate PA510 expressing VIM-2 beta-lactamase
[29] = system: Pseudomonas aeruginosa; assay: Antimicrobial activity against Pseudomonas aeruginosa isolate PA399 expressing VIM-2 beta-lactamase
[30] = system: Pseudomonas aeruginosa; assay: Antimicrobial activity against metallo-beta-lactamase-negative Pseudomonas aeruginosa isolate PA362; outline: as §2
[31] = system: Pseudomonas aeruginosa; assay: Antimicrobial activity against metallo-beta-lactamase-negative Pseudomonas aeruginosa isolate PA350; outline: as §2
[32] = system: Pseudomonas aeruginosa; assay: Antimicrobial activity against metallo-beta-lactamase-negative Pseudomonas aeruginosa isolate PA341; outline: as §2
[33] = system: Pseudomonas aeruginosa; assay: Antimicrobial activity against Pseudomonas aeruginosa PA550 expressing VIM-1 beta-lactamase; outline: as §1
[34] = system: Acinetobacter baumannii; assay: Antimicrobial activity against Acinetobacter baumannii AB551 expressing SIM-1 beta-lactamase; outline: as §1
[35] = system: Pseudomonas aeruginosa; assay: Antimicrobial activity against metallo-beta-lactamase-negative Pseudomonas aeruginosa isolate PA370; outline: as §2
[36] = system: Pseudomonas aeruginosa; assay: Antimicrobial activity against metallo-beta-lactamase-negative Pseudomonas aeruginosa isolate PA459; outline: as §2
[37] = system: Pseudomonas aeruginosa; assay: Antimicrobial activity against metallo-beta-lactamase-negative Pseudomonas aeruginosa isolate PA494
[38] = system: Pseudomonas aeruginosa; assay: Antimicrobial activity against Pseudomonas aeruginosa PA399 expressing VIM-2 beta-lactamase; outline: as §1
[39] = system: Pseudomonas aeruginosa; assay: Antimicrobial activity against metallo-beta-lactamase-negative Pseudomonas aeruginosa isolate PA349; outline: as §2
[40] = system: Pseudomonas aeruginosa; assay: Antimicrobial activity against metallo-beta-lactamase-negative Pseudomonas aeruginosa isolate PA361; outline: as §2
[41] = system: Pseudomonas aeruginosa; assay: Antimicrobial activity against Pseudomonas aeruginosa isolate PA500 expressing VIM-1 beta-lactamase
[42] = system: Pseudomonas aeruginosa; assay: Antimicrobial activity against Pseudomonas aeruginosa isolate PA477 expressing VIM-2 beta-lactamase
[43] = system: Pseudomonas aeruginosa; assay: Antimicrobial activity against Pseudomonas aeruginosa PA430 expressing VIM-4 beta-lactamase; outline: as §1
[44] = system: Pseudomonas aeruginosa; assay: Antimicrobial activity against Pseudomonas aeruginosa PA554 expressing GIM-1 beta-lactamase; outline: as §1
[45] = system: Pseudomonas aeruginosa; assay: Antimicrobial activity against metallo-beta-lactamase-negative Pseudomonas aeruginosa isolate PA509
[46] = system: Pseudomonas aeruginosa; assay: Antimicrobial activity against metallo-beta-lactamase-negative Pseudomonas aeruginosa isolate PA352; outline: as §2
[47] = system: Pseudomonas aeruginosa; assay: Antimicrobial activity against metallo-beta-lactamase-negative Pseudomonas aeruginosa isolate PA360; outline: as §2
[48] = system: Pseudomonas aeruginosa; assay: Antimicrobial activity against metallo-beta-lactamase-negative Pseudomonas aeruginosa isolate PA736 isolated from patient with cystic fibrosis; outline: as §2
[49] = system: Pseudomonas aeruginosa; assay: Antimicrobial activity against metallo-beta-lactamase-negative Pseudomonas aeruginosa isolate PA381; outline: as §2
[50] = system: Pseudomonas aeruginosa; assay: Antimicrobial activity against Pseudomonas aeruginosa isolate PA481 expressing VIM-2 beta-lactamase
[51] = system: Pseudomonas aeruginosa; assay: Antimicrobial activity against Pseudomonas aeruginosa PA373 expressing VIM-2 beta-lactamase; outline: as §1
[52] = system: Pseudomonas aeruginosa; assay: Antimicrobial activity against metallo-beta-lactamase-negative Pseudomonas aeruginosa isolate PA774 isolated from patient with cystic fibrosis; outline: as §2

Question: Which results are given for CC(C)(O/N=C(\C(=O)N[C@@H]1C(=O)N2C(C(=O)[O-])=C(C[n+]3ccccc3)CS[C@H]12)c1csc(N)n1)C(=O)O [CEFTAZIDIME]?
Answer: MIC [1]: ≥ 64 µg/mL; MIC [2]: ≥ 64 µg/mL; MIC [3]: 4 µg/mL (≈ 7.32 µM); MIC [4]: 32 µg/mL (≈ 58.5 µM); MIC [5]: ≥ 64 µg/mL; MIC [6]: ≥ 64 µg/mL; MIC [7]: ≥ 64 µg/mL; MIC [8]: 8 µg/mL (≈ 14.6 µM); MIC [9]: 32 µg/mL (≈ 58.5 µM); MIC [10]: 4 µg/mL (≈ 7.32 µM); MIC [11]: 4 µg/mL (≈ 7.32 µM); MIC [12]: 8 µg/mL (≈ 14.6 µM); MIC [13]: 4 µg/mL (≈ 7.32 µM); MIC [14]: 4 µg/mL (≈ 7.32 µM); MIC [15]: 4 µg/mL (≈ 7.32 µM); MIC [16]: ≥ 64 µg/mL; MIC [17]: ≥ 64 µg/mL; MIC [18]: 16 µg/mL (≈ 29.3 µM); MIC [19]: 4 µg/mL (≈ 7.32 µM); MIC [20]: 4 µg/mL (≈ 7.32 µM); MIC [21]: ≥ 64 µg/mL; MIC [22]: 4 µg/mL (≈ 7.32 µM); MIC [23]: ≥ 64 µg/mL; MIC [24]: ≥ 64 µg/mL; MIC [25]: 4 µg/mL (≈ 7.32 µM); MIC [26]: ≥ 64 µg/mL; MIC [27]: 4 µg/mL (≈ 7.32 µM); MIC [28]: ≥ 64 µg/mL; MIC [29]: ≥ 64 µg/mL; MIC [30]: 32 µg/mL (≈ 58.5 µM); MIC [31]: 4 µg/mL (≈ 7.32 µM); MIC [32]: ≥ 64 µg/mL; MIC [33]: ≥ 64 µg/mL; MIC [34]: ≥ 64 µg/mL; MIC [35]: 8 µg/mL (≈ 14.6 µM); MIC [36]: 32 µg/mL (≈ 58.5 µM); MIC [37]: 32 µg/mL (≈ 58.5 µM); MIC [38]: ≥ 64 µg/mL; MIC [39]: 8 µg/mL (≈ 14.6 µM); MIC [40]: ≥ 64 µg/mL; MIC [41]: ≥ 64 µg/mL; MIC [42]: ≥ 64 µg/mL; MIC [43]: ≥ 64 µg/mL; MIC [44]: ≥ 64 µg/mL; MIC [45]: 32 µg/mL (≈ 58.5 µM); MIC [46]: 4 µg/mL (≈ 7.32 µM); MIC [47]: 16 µg/mL (≈ 29.3 µM); MIC [48]: ≥ 64 µg/mL; MIC [49]: 4 µg/mL (≈ 7.32 µM); MIC [50]: ≥ 64 µg/mL; MIC [51]: ≥ 64 µg/mL; MIC [52]: ≥ 64 µg/mL

— ChEMBL document CHEMBL1275252, “First survey of metallo-beta-lactamases in clinical isolates of Pseudomonas aeruginosa in a German university hospital” (2010)
